Reference: ChEMBL document CHEMBL1811872, “Tryptophan 2,3-dioxygenase (TDO) inhibitors. 3-(2-(pyridyl)ethenyl)indoles as potential anticancer immunomodulators” (J Med Chem, 2011)

Substrate: N[C@@H](Cc1c[nH]c2ccccc12)C(=O)O
Experiment: Activity of human recombinant TDO expressed in Escherichia coli BL21 using L-tryptophan as substrate by measuring conversion of N-formylkynurenine into kynurenine per mg of protein after 30 mins by Michaelis-Menten steady state analysis
In short: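 Crude extract of E. coli overexpressing recombinant human TDO (~3 μg total protein) was added to prewarmed mix: 50 mM phosphate pH 7.5, 20 mM ascorbate, 10 μM methylene blue, 500 IU/mL catalase and varied L-Trp. Run at 37 °C, stopped with TCA at 2 and 4 min, then 65 °C for 30 min. Kynurenine was read at 480 nm with Ehrlich's reagent against a kynurenine standard curve; rate taken from 2–4 min.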

B1: Tryptophan 2,3-dioxygenase (Homo sapiens), P48775 (protein)
chain: MSGCPFLGNNFGYTFKKLPVEGSEEDKSQTGVNRASKGGLIYGNYLHLEKVLNAQELQSETKGNKIHDEHLFIITHQAYELWFKQILWELDSVREIFQNGHVRDERNMLKVVSRMHRVSVILKLLVQQFSILETMTALDFNDFREYLSPASGFQSLQFRLLENKIGVLQNMRVPYNRRHYRDNFKGEENELLLKSEQEKTLLELVEAWLERTPGLEPHGFNFWGKLEKNITRGLEEEFIRIQAKEESEEKEEQVAEFQKQKEVLLSLFDEKRHEHLLSKGERRLSYRALQGALMIYFYREEPRFQVPFQLLTSLMDIDSLMTKWRYNHVCMVHRMLGSKAGTGGSSGYHYLRSTVSDRYKVFVDLFNLSTYLIPRHWIPKMNPTIHKFLYTAEYCDSSYFSSDESD
With B1 the Km was 167 µM and the Vmax was 97 µM/s.
